Experiments:
[1] = target: T1, Human immunodeficiency virus type 1 integrase (Human immunodeficiency virus 1, UniProt Q7ZJM1); experiment: Inhibition of HIV1 integrase 3' processing activity after 1 hr by gel based assay in presence of magnesium
Summary of the method: (§1)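 Buffer was 20 mM HEPES pH 7.5, 1 mM DTT, 10 mM MgCl2 and 10% DMSO, for 1 h at 37 °C. DNA was precipitated, phenol/chloroform-extracted and analysed on gel. IC50 was fitted from percent inhibition versus concentration, from duplicate experiments.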

[2] = Selectivity index, ratio of CC50 for human TZM-bl cells to EC50 for HIV1 NL4-3; format: toxicity, cell-based; details: read-out: Ratio CC50/EC50
Summary of the method: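 Index was calculated as CC50/EC50, both determined in TZM-bl cells (WST-1 viability over 3 days; NL4-3 infection with β-galactosidase read-out).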

[3] = test system: Human immunodeficiency virus 1; experiment: Antiviral activity against HIV1 NL4-3 infected in human TZM-bl cells assessed as inhibition of Tat protein-induced transactivation after 48 hrs by beta galactosidase assay; format: functional, organism-based; details: Human immunodeficiency virus 1, NL4-3, TZM-bl
Summary of the method: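 TZM-bl cells were grown in DMEM at 37 °C with 5% CO2 and plated at 5000 cells/well. After 48 h the medium was replaced with compound dilutions (0.00128 to 4). Cells were infected with NL4-3 (100 ng p24) 4 h later. At 48 h post-infection, cells were lysed in PBS with 0.1% NP-40 and 5 mM MgCl2. β-galactosidase was read with chlorophenol red-galactopyranoside. EC50 came from dose-response curves.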

[4] = Cytotoxicity against human TZM-bl cells assessed as cell viability after 3 days by WST-1 assay; format: cell-based
Summary of the method: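 TZM-bl cells were seeded at 5000/well, and compound dilutions (100 to 0.032) were added 2 h later. Cells and compound were held 3 days at 37 °C in growth medium. Viability was measured by WST-1 cleavage, absorbance at […]. Cytotoxicity is the percent reduction in viable cells relative to drug-free control cultures.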

[5] = target: T1, Human immunodeficiency virus type 1 integrase; experiment: Inhibition of HIV1 integrase strand transfer activity after 1 hr by gel based assay in presence of magnesium; summary of the method: as §1

T1 sequence (Q7ZJM1 whole entry): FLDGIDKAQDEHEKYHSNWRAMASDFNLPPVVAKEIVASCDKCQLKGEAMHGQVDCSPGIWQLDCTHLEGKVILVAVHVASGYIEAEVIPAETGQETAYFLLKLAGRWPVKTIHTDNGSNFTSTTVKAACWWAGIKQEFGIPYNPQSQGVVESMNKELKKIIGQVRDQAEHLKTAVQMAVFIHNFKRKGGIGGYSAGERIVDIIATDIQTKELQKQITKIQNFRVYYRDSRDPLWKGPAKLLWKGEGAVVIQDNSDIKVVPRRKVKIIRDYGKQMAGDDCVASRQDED

Compound | IC50 [1] [µM] | selectivity ratio [2] | EC50 [3] [µM] | CC50 at 72 h [4] [µM] | IC50 [5] [µM]
CCOC(=O)/C(O)=C/C(=O)c1cn(Cc2ccc(F)cc2)c2ccc(OCc3ccc(F)cc3)cc2c1=O | > 300 | 77 | 13 | > 1000 | > 300
O=C(O)/C(O)=C/C(=O)c1cn(Cc2ccc(F)cc2)c2ccc(OCc3ccc(F)cc3)cc2c1=O | 3 | 1000 | 1 | > 1000 | 0.05
CCOC(=O)/C=C/c1ccc2c(c1)c(=O)c(C(=O)/C=C(\O)C(=O)OCC)cn2Cc1ccc(F)cc1 | > 300 | 7 | > 140 | > 1000 | > 300
O=C(O)/C=C/c1ccc2c(c1)c(=O)c(C(=O)/C=C(\O)C(=O)O)cn2Cc1ccc(F)cc1 | 8 | 200 | 5 | > 1000 | 0.03
O=C(O)/C(O)=C/C(=O)c1cn(Cc2ccc(F)cc2)c2ccc(Br)cc2c1=O | 1.6 | 250 | 4 | > 1000 | 0.03

— ChEMBL document CHEMBL1770150, “Synthesis, biological evaluation and molecular modeling studies of quinolonyl diketo acid derivatives: new structural insight into the HIV-1 integrase inhibition” (Eur J Med Chem, 2011)
